Screens deposited in PubChem BioAssay by several laboratories.
Most compounds without a hit are left out; they make up all but 1.5% or so of the library.
Cardio protect = myocardial damage modulation in H9c2 cells; H9c2 cardiomyocytes, H2O2 injury protection, ATPLite, 2 h; protection from H2O2 cell death, % at 20 µM; 360,000 tested, 0.63% active;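 active means compounds giving at least 50% protection of heart cells from peroxide-induced death in the single-dose screen, raw or plate-pattern-corrected value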
Rin1-Abl PPI inh = human Rin1-Abl interaction inhibition; P00519+Q13671; TR-FRET Rin1/Abl binding, biochemical; inhibition, % at 7.35 µM; 360,000 tested, 0.4% active; AID 588664; in the data active means inhibition above about 5%, passing the limit was not always enough
PKA-R1A act = activators of PKA-R1A complex; P00514+P68181; PKA-R1A dissociation, Cy5-IP20 fluorescence polarization; scaled: DMSO 0%, 113 µM cGMP 100%; activation, % at 11.4 µM; 340,000 tested, 0.083% active;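 active means percent activation above the mean of all tested compounds plus 3 SD, cut at about 19% in these data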;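 further: higher means more PKAc released from R1A so a rise in polarization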
PKA-R2B activ = PKA-R2B complex activation; PKA-R2B holoenzyme dissociation, Cy5-IP20 fluorescence polarization; R2B truncated from residue 108, S112A mutant; 0% DMSO only, 100% 113 µM cGMP; activation, % at 11.4 µM; 340,000 tested, 0.079% active;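 active means activation above a cutoff set at the mean over all compounds plus 3 SD, cut at about 18% in these data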;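 further: higher means more holoenzyme dissociation and a rise in polarization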
Tb MetRS inh = blocks T. brucei methionyl-tRNA synthetase activity; 360,000 tested, 0.4% active; inhibition, % at 11.9 µM; AID 624268; purified T. brucei MetRS, ATP depletion, Kinase-Glo luminescence;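 active means inhibition above a per-plate cutoff of the control wells' mean inhibition plus 3 SD, cut at about 5.5% in these data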
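Material: T. brucei methionyl-tRNA synthetase, purified; reagent: substrates ATP, L-methionine and bulk Escherichia coli tRNA; dosing: 11.9 µM single point; timing: 15 min plus 2 h at 25 °C; detection: luminescence of leftover ATP; evaluation: % inhibition; control set: DMSO-only wells as low control; replicates: singlicate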
Tb MetRS conf = confirmation of Trypanosoma brucei MetRS inhibitors; inhibition, % at 11.9 µM; shares compounds with Tb MetRS inh; 1,400 tested, 93% active; AID 624412; T. brucei MetRS enzyme, luminescence (ATP depletion); in the data active means inhibition above about 7%
Jurkat tox = Jurkat T cell cytotoxicity for MetRS hits. shares compounds with Tb MetRS inh. Jurkat cells viability, ATP luminescence. inhibition, % at 8.3 µM. 1,400 tested, 12% active. AID 624413; in the data active means inhibition above about 15%
TbMetRS FP orth = orthogonal test for Trypanosoma brucei MetRS inhibitors. shares compounds with Tb MetRS inh. 1,400 tested, 44% active. purified T. brucei MetRS, fluorescence polarization. inhibition, % at 11.9 µM. AID 651607; in the data active means inhibition above about 17%
Of the large screens only hits and unclear results are named; the others gave an inactive call (follow-up assays come after a bar, where shown).

O=C(Cc1n[nH]c(=O)c2ccccc12)Nc1cc(Cl)ccc1-n1cncn1	none
O=C(C/C=N\OCc1ccc([N+](=O)[O-])cc1)Nc1ccc(Cl)cc1	Tb MetRS inh 74 | Tb MetRS conf 101 | Jurkat tox inactive | TbMetRS FP orth 80
COc1ccccc1CN=C1Nc2ccccc2CS1	Tb MetRS inh 13 | Tb MetRS conf 32 | Jurkat tox inactive | TbMetRS FP orth inactive
O=C(CNC(=O)c1nc[nH]c1C(=O)N1CCNCC1)OCc1ccccc1	none
COc1ccccc1C(=O)N/C(=C\c1ccc2c(c1)OCO2)C(=O)NCCc1nc2ccccc2[nH]1	Tb MetRS inh 8.8 | Tb MetRS conf 16 | Jurkat tox inactive | TbMetRS FP orth inactive
O=C(Nc1cccnc1)c1ccc(COc2ccccc2Cl)o1	none
Cc1c(N/N=C(\C#N)C(=O)c2ccccc2)c(=O)n(-c2ccccc2)n1C	none
O=c1[nH]c(CSc2nc3ccccc3[nH]2)nc2c1cnn2-c1ccccc1	none
Cn1c(NCc2cc(Br)ccc2O)nc2ccccc21	Tb MetRS inh 41 | Tb MetRS conf 58 | Jurkat tox inactive | TbMetRS FP orth 24
O=C(O)c1ccc(Nc2nc3ccc(Cl)cc3[nH]2)cc1	Tb MetRS inh 11 | Tb MetRS conf 44 | Jurkat tox inactive | TbMetRS FP orth inactive
CC[C@H](C)[C@H]1CNC(=S)N1CC1CCN(CC)CC1	none
Cc1ccc(CN=C2Nc3ccccc3CS2)cc1	Tb MetRS inh 19 | Tb MetRS conf 32 | Jurkat tox inactive | TbMetRS FP orth inactive
Cc1ccc2nc(N/C(=N/S(=O)(=O)c3cccs3)c3ccccc3Cl)sc2c1	Tb MetRS inh 6.8 | Tb MetRS conf 13 | Jurkat tox inactive | TbMetRS FP orth inactive
CCC(=O)N1CCc2cc(S(=O)(=O)N3CCN(c4cc(Cl)ccc4C)CC3)ccc21	none
CC(=O)NNC(=O)c1cc2sccc2s1	none
CCC(C)(C)C1CCc2[nH]nc(C(=O)NCCCNC(=O)OC(C)(C)C)c2C1 (stereo unspecified)	none
Fc1ccc2[nH]c3c(NCc4ccccc4)ncnc3c2c1	Tb MetRS inh 84 | Tb MetRS conf 92 | Jurkat tox 30 | TbMetRS FP orth 82
CC(C)C[C@H]1CN([C@@H](CC(C)C)CN2CCC[C@@H]2CN2C(=S)NC[C@@H]2Cc2ccc(O)cc2)C(=S)N1CC1CCCCC1	none (no result: PKA-R1A act, PKA-R2B activ)
Nc1nc(Cl)cc(N2CCCC2)n1	none
CCCCn1nc(C(=O)N(C)CC(=O)Nc2cccc(F)c2)c2ccccc2c1=O	none
O=C(NCc1cc(Cl)cc(Cl)c1)c1ccc2sc([C@H]3C[C@H](O)[C@@H](CO)O3)nc2c1	Tb MetRS inh 27 (no result: PKA-R1A act, PKA-R2B activ) | Tb MetRS conf 69 | Jurkat tox inactive | TbMetRS FP orth 39
Cc1ccn(C(=O)c2ccc(NC(=O)CC(C)C)cc2)n1	none
CCOC(=O)C1CCCN(C(=O)c2cccc([N+](=O)[O-])c2C)C1 (stereo unspecified)	none
COc1ccc(C(=O)C2CCCN(Cc3cccn3-c3ccc(Cl)cn3)C2)c(OC)c1 (stereo unspecified)	none
COCCCn1c(Cc2csc(Nc3ccccc3)n2)nnc1SCC(N)=O	none
Cc1nn(-c2ccc(Cl)cn2)c2c1C(=O)CC(C)(C)C2Br (stereo unspecified)	none
COc1ccc(C(C(=O)NCc2ccccc2)N(C(=O)c2snc(C(N)=O)c2N)C2CCCC2)cc1 (stereo unspecified)	none
Cc1ccc(NCc2nc3ccccc3n2C)cc1C	none
O=C(NCc1cc(Cl)cc(Cl)c1)c1ccc2nc([C@@H]3O[C@H](CO)[C@@H](O)[C@H]3O)[nH]c2c1	Tb MetRS inh 11 (no result: PKA-R1A act, PKA-R2B activ) | Tb MetRS conf 45 | Jurkat tox inactive | TbMetRS FP orth 25
COc1cccc([C@@H]2Oc3ccc(OC)cc3C(=O)[C@H]2O)c1	none
O=C(NCc1ccc2c(c1)OCO2)c1ccc(COc2cc(Cl)ccc2Cl)o1	Tb MetRS inh 8.1 | Tb MetRS conf 15 | Jurkat tox inactive | TbMetRS FP orth inactive
